ChEMBL document CHEMBL3232973, “The identification of novel 5'-amino gemcitabine analogs as potent RRM1 inhibitors” (Bioorg Med Chem, 2014)
Activity calls are given as the source filed them. The rule behind the calls is not given here.

Columns and labels:
[1] = molecular target: T1, Ribonucleoside-diphosphate reductase large subunit (Homo sapiens) (UniProt P23921); assay: Inhibition of RRM1 in human U2OS cells assessed as gammaH2AX induction at 0.5 to 125 uM after 2 hrs by FITC/propidium iodide-staining based flow cytometry in presence of SCH900776; format: cell-based
T1 sequence (whole entry): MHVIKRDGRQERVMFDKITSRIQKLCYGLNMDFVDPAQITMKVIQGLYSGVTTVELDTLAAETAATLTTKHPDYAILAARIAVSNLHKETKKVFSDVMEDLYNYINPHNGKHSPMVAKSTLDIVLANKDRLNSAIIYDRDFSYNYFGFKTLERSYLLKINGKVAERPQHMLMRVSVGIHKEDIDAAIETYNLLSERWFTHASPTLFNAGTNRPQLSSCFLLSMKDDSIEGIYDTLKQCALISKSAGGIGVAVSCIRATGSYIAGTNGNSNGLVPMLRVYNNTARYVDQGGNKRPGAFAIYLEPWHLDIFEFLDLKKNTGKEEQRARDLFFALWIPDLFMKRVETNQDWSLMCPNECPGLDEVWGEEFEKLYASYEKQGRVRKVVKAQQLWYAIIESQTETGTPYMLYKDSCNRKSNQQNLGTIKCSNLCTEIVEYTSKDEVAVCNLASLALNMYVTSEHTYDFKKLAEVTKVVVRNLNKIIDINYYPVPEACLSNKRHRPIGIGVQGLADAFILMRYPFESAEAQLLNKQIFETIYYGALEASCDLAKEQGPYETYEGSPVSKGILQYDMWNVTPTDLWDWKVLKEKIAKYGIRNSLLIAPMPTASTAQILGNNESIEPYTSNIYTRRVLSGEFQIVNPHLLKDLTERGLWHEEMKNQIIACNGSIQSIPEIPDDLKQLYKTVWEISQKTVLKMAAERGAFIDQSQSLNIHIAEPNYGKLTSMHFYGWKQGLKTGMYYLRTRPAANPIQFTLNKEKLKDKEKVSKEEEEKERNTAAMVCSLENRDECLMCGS
How it was run: (§1)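 U2OS cells were given titrated compound overnight, then kept with or without 0.5 uM SCH 900776 for a further 2 h in the compound's presence. Cells were fixed and permeabilized in 70% ethanol, stained with FITC anti-γH2AX antibody and counterstained with propidium iodide. Read-out was flow cytometry or imaging, given as % γH2AX-positive cells.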

[2] = molecular target: T1, Ribonucleoside-diphosphate reductase large subunit (Homo sapiens); assay: Inhibition of RRM1 in human U2OS cells assessed as gammaH2AX induction at 0.5 to 125 uM after 2 hrs by FITC/propidium iodide-staining based flow cytometry in absence of SCH900776; format: cell-based; how it was run: as §1
[3] = molecular target: T1, Ribonucleoside-diphosphate reductase large subunit (Homo sapiens); assay: Inhibition of RRM1 in human U2OS cells assessed as gammaH2AX induction after 2 hrs by FITC/propidium iodide-staining based flow cytometry in presence of SCH900776; format: cell-based; how it was run: as §1
[4] = Binding affinity to yeast RRM1 assessed as reduction of unbound compound level by line-broadening NMR spectroscopy; design: species or system Saccharomyces cerevisiae
Saccharomyces cerevisiae [5] = assay: Binding affinity to yeast RRM1 assessed as reduction of free compound level by line-broadening NMR spectroscopy relative to control; design: scale not given: the % may be the effect or the level left
Saccharomyces cerevisiae [6] = assay: Binding affinity to yeast RRM1 assessed as reduction of unbound-compound level at 200 uM by NOESY-spectroscopy
[7] = Competitive binding affinity to yeast RRM1 assessed as reduction in CDP NMR signals by STD-NMR spectroscopy; design: species or system Saccharomyces cerevisiae
[8] = molecular target: T2, Ribonucleotide reductase (Homo sapiens) (UniProt P23921+Q7LG56); assay: Inhibition of human RRM1/RNR2 activity using CDP as substrate assessed as reduction of dCDP production at 100 uM preincubated for 30 mins followed by substrate addition measured after 1 hr by NMR spectroscopy; format: protein-complex assay
How it was run: (§2)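 Human RRM1 and RNR2 were run at 27 °C in 50 mM d-Tris in D2O, pH 7.6, with 10 mM d-DTT. Compound was preincubated 30 min with active enzyme and 1 mM ATP. CDP was then added to start the reaction, which was heat-quenched after 1 h. 1H NMR measured dCDP formed and CDP consumed against control spectra. Controls were dATP, didox and gemcitabine diphosphate.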

[9] = molecular target: T1, Ribonucleoside-diphosphate reductase large subunit (Homo sapiens); assay: Inhibition of RRM1 in human CEM cells assessed as depletion of dATP level at 1 uM after 2 hrs by HPLC analysis; format: cell-based; settings: CCRF-CEM
How it was run: (§3)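 CEM cells were treated for 2 h, with untreated cells as control. Pellets were taken up in ice-cold water and deproteinized with an equal volume of 6% TCA. Supernatants were neutralized with NH4OH, then run on ion-pair HPLC (tetrabutylammonium hydroxide/KH2PO4, pH 7.0 gradient) with UV detection at 260 nm. Pool levels are peak AUC, in triplicate.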

[10] = molecular target: T2, Ribonucleotide reductase (Homo sapiens); assay: Inhibition of human RRM1/RNR2 activity using CDP as substrate assessed as reduction of CDP consumption at 100 uM preincubated for 30 mins followed by substrate addition measured after 1 hr by NMR spectroscopy; format: protein-complex assay; how it was run: as §2
[11] = molecular target: T1, Ribonucleoside-diphosphate reductase large subunit (Homo sapiens); assay: Inhibition of RRM1 in human CEM cells assessed as depletion of dCTP level at 1 uM after 2 hrs by HPLC analysis; format: cell-based; settings: CCRF-CEM; how it was run: as §3
[12] = molecular target: T1, Ribonucleoside-diphosphate reductase large subunit (Homo sapiens); assay: Inhibition of RRM1 in human CEM cells assessed as depletion of dGTP level at 1 uM after 2 hrs by HPLC analysis; format: cell-based; settings: CCRF-CEM; how it was run: as §3

Structure (SMILES) | inhibition [1] | inhibition [2] | inhibition [3] | Kd [4] | Activity (Saccharomyces cerevisiae [5]) | Ki [7] | inhibition [8] | inhibition [9] | inhibition [10] | inhibition [11] | inhibition [12] | Activity (Saccharomyces cerevisiae [6])
Nc1ccn([C@@H]2O[C@H](CN3CCn4nccc4C3)[C@@H](O)C2(F)F)c(=O)n1 | Active | Active | Dose-dependent effect | 200 µM | 27% | 150 µM | 32% | Active | 32% | Active | Active | Active
Nc1ccn([C@@H]2O[C@H](CNCCN3CCCC3=O)[C@@H](O)C2(F)F)c(=O)n1 | Active | Active | Dose-dependent effect |  |  |  |  |  |  |  |  | 
C[C@H](NC[C@H]1O[C@@H](n2ccc(N)nc2=O)C(F)(F)[C@@H]1O)c1ccnn1C | Active | Active | Dose-dependent effect |  |  |  |  |  |  |  |  | 

Further lines, with some results ahead:

inhibition [1] | inhibition [2] | inhibition [3] | Kd [4] | Activity (Saccharomyces cerevisiae [5]) | Ki [7] | inhibition [8] | inhibition [9] | inhibition [10] | inhibition [11] | inhibition [12] | Structure (SMILES) | Activity (Saccharomyces cerevisiae [6])
Active | Active |  |  |  |  |  |  |  |  |  | Nc1ccn([C@@H]2O[C@H](CO)[C@@H](O)C2(F)F)c(=O)n1 | 
Active | Active | Dose-dependent effect |  |  |  |  |  |  |  |  | Nc1ccn([C@@H]2O[C@H](CNCc3ccco3)[C@@H](O)C2(F)F)c(=O)n1 | 
